The nature of assay [1]: Antimycobacterial activity against Mycobacterium bovis BCG 1173P2. It is filed as functional, Mycobacterium bovis BCG str. Pasteur 1173P2. To be noted: Mycobacterium tuberculosis variant bovis BCG. The method, boiled down: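 M. bovis BCG on Middlebrook 7H11 agar with OADC and increasing inhibitor concentrations. Serial 10-fold dilutions of actively growing culture plated, 37°C for 10 to 14 days.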

For assay [2], the system named is Mycobacterium tuberculosis. Kind of assay: Antimycobacterial activity against Mycobacterium tuberculosis H37Rv at 10 ug/ml after 15 to 20 days by agar proportion method. It is filed as functional. The method, boiled down:
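Agar proportion method. H37Rv grown in 7H9 at 37°C with shaking to OD600 1.0. Diluted log-phase culture giving about 1,000 CFU plated on 7H11+OADC control and drug-containing plates, incubated 37°C.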

Assay [3] has as its system Mycobacterium bovis BCG str. Pasteur 1173P2. Kind of assay: Antimycobacterial activity against Mycobacterium bovis BCG 1173P2 assessed as inhibition of mycolic acid biosynthesis. The format is functional. The method, boiled down: (§1)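 Mid-log BCG in Sauton's medium, drug at 37°C for 8 h, then 1 µCi/ml [2-14C]acetate for 16 h. Cells PBS-washed, hydrolysed in 15% tetrabutylammonium hydroxide at 100°C overnight, methylated with CH3I. TLC: MAME bands scraped and counted; FAMEs (50,000 cpm) on reverse-phase TLC, chloroform-methanol 2:3. INH 1 µg/ml positive control. Triplicates, one of three experiments, mean ± SEM.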

For assay [4] the test system is unchanged. Kind of assay: Antimycobacterial activity against Mycobacterium bovis BCG 1173P2 assessed as inhibition of oleic acid methyl ester synthesis at 100 ug/ml after 8 hrs. It is filed as functional. The method, boiled down: (§2)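 BCG in Sauton's medium, drug 8 h, then [14C]acetate labelling for 16 h. Methyl esters resolved by 2-D TLC: first dimension without silver, hexane-ethyl acetate 19:1 run twice; then silver nitrate layer, petroleum ether-diethyl ether 17:3 run three times. Triplicates, one of three experiments, mean ± SEM, Student's t test.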

The test system of a further assay is BCG. Kind of assay: Inhibition of delta-9 desaturase activity in Mycobacterium bovis BCG cell extract 1173P2 assessed as inhibition of oleic acid synthesis at 25 ug/ml after 1 hr in presence of NADPH and [1-14C]stearoyl-CoA. It is filed as cell-free. Also on record: scale not given: the % may be the effect or the level left. To be noted: Mycobacterium bovis BCG str. Pasteur 1173P2. In a few lines: (§3)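 Cell-free assay. BCG grown in Sauton's with 20 µg/ml FeSO4, French-press lysed in 0.25 M sucrose. 1 mg lysate, 1 µmol NADPH, phosphate buffer pH 7.2, in 1 ml. Inhibitor preincubated 10 min at 37°C, then 0.25 µCi [1-14C]stearoyl-CoA added, 37°C 1 h. Saponified, methylated, [14C]oleate band scraped and counted. Triplicates, one of two experiments, mean ± SEM.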

For assay [5], the system named is Mycolicibacterium smegmatis. Nature of the assay: Antimycobacterial activity against Mycobacterium smegmatis at 100 ug/ml after 15 to 20 days by agar proportion method. The format is functional, organism-based.
The test system of assay [6] is Mycobacterium bovis BCG str. Pasteur 1173P2. Nature of the assay: Antimycobacterial activity against Mycobacterium bovis BCG 1173P2 assessed as inhibition of FAS-2 activity at 5 ug/ml after 8 hrs. It is filed as functional. The method, boiled down: as §1
The test system is the same in assay [7]. Nature of the assay: Antimycobacterial activity against Mycobacterium bovis BCG 1173P2 assessed as inhibition of oleic acid methyl ester synthesis after 8 hrs. The format is functional. In a few lines: as §2
For assay [8] the test system is unchanged. Nature of the assay: Antimycobacterial activity against Mycobacterium bovis BCG 1173P2 assessed as inhibition of mycolic acid biosynthesis at 100 ug/ml after 8 hrs. Also on record: scale not given: the % may be the effect or the level left. The format is functional. In a few lines:
as §1

A further assay relates to BCG 1173P2. Nature of the assay: Inhibition of delta-9 desaturase activity in Mycobacterium bovis BCG 1173P2 cell extract assessed as inhibition of oleic acid synthesis at 10 to 100 ug/ml after 1 hr in presence of NADPH and [1-14C]stearoyl-CoA. The settings on record: Mycobacterium bovis BCG str. Pasteur 1173P2. The format is cell-free. In a few lines: as §3

SMILES strings stand for the structures. ≈ marks a conversion by molar mass, not a printed value. Calls of active or inactive are those of the source. No cut-off for these calls is given here.

For `Oc1ccc(Cl)cc1Oc1ccc(Cl)c2cccnc12`, the MIC in assay [1] stood at 10 µg/mL (≈ 32.7 µM). In addition, the Activity in assay [2] was 99%; in the assay on BCG it was 75%; in assay [7], “Dose-dependent effect”; in [8], 55%; in the assay with BCG 1173P2, “Dose-dependent effect”. Moreover, the outcome in assay [3], in assay [4] and in assay [6] was Active. In addition, the outcome in [5] was inactive.

As for `O=C(CC(=O)C(F)(F)F)c1ccc([N+](=O)[O-])cc1`, the lowest concentration to inhibit growth in assay [1] (MIC) was 50 µg/mL (≈ 191 µM). In addition, in assay [4], the result was Active. Besides, the Activity is 25% in the assay with BCG and “Dose-dependent effect” in [7].

As usually defined, the MIC is the lowest concentration that inhibits growth of the organism.

(Values after ChEMBL document CHEMBL1255244, “Antimycobacterial Activity and Mechanism of Action of NAS-91” (2008).)
